NPY-Y1 PAM-ag = potentiators or agonists of human neuropeptide Y receptor Y1; NPY-Y1 expressing cells, potentiator/agonist activation; activation, % at 3.6 µM; 220,000 compounds, 0.37% hits; AID 1304; in the data active means activation above about 33%, passing the limit was not always enough;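 further: cells stimulated with NPY at EC10 then isoproterenol at EC100; 0% = low agonist plus stimulus and 100% = saturating agonist plus stimulus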
Target sequence (P25929 whole entry, looked up): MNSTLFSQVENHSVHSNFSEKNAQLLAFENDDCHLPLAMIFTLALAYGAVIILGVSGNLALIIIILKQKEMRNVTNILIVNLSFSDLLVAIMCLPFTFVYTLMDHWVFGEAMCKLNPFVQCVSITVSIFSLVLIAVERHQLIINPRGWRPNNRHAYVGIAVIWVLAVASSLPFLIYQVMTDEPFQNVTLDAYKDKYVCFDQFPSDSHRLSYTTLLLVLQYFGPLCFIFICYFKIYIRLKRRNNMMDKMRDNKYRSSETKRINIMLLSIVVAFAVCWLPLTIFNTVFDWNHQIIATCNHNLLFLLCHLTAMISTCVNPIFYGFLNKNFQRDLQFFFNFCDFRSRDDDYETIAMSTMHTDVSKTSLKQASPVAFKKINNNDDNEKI
NPY2 pot ag = potentiates or activates human NPY-Y2 receptor; P49146; cells expressing NPY-Y2, potentiator/agonist read-out; activation, % at 3.6 µM; 220,000 compounds, 0.45% hits; in the data active means activation above about 27%;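 further: cells stimulated with NPY near EC25 plus isoproterenol at EC100; 0% = vehicle plus submaximal agonist and 100% = vehicle plus saturating agonist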
NPY-Y1 antag = blocks the human neuropeptide Y Y1 receptor; P25929; HEK293-CNG Y1 cells, membrane potential fluorescence; NPY at EC95, then isoproterenol; inhibition, % at 3.6 µM; 200,000 compounds, 1% hits;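 active means inhibition above the campaign mean inhibition of all tested compounds plus 3 SD, cut at about 20% in these data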;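 further: 0% = DMSO wells given NPY plus isoproterenol and 100% = isoproterenol alone without NPY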
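Material: HEK293 Y1/CNG channel cell line | Also added: NPY (25 nM), isoproterenol (1 µM), Ro 20-1724 (25 µM) | Compound: One concentration, 3.6 µM, in 0.4% DMSO | Schedule: 3 h dye uptake, 1 h room-temperature compound, 45 min post-isoproterenol | Signal: Membrane-potential fluorescent dye readout | Read-out: % inhibition of NPY effect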
NPY Y2 blocker = antagonists of human neuropeptide Y receptor Y2; NPY-Y2 expressing cells, antagonist mode; inhibition, % at 2.7 µM; P49146; AID 793; 140,000 compounds, 0.99% hits; in the data active means inhibition above about 17%;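 further: 0% = vehicle with agonist challenge and 100% = reference antagonist with challenge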
PGE2 EP2 inh = inhibitors of human EP2 prostaglandin E2 receptor; P43116; C6 glioma cells expressing human EP2, cAMP TR-FRET; cells stimulated with saturating PGE2; inhibition, % at 25 µM; 260,000 compounds, 0.52% hits; AID 1422;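 active means percent inhibition above 40 after rounding to a whole number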;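 further: rat C6 glioma host cells with rolipram phosphodiesterase inhibitor present; the protocol text gives 20 µM as final concentration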
EP2 mod = modulators of human EP2 prostaglandin E2 receptor; 260,000 compounds, 0.83% hits; EP2-expressing cells, cAMP HTRF FRET, PGE2 co-stimulation; induction, % at 25 µM; P43116; AID 940;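 active means compounds whose cAMP rise, as percent of the full-agonist control response, exceeds 60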;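 further: rat C6 glioma line stably carrying human EP2 under a CMV promoter; the protocol text gives 20 µM as final concentration; 100% = response of wells given 1 µM PGE2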
EP2 cAMP induct = EP2 receptor cAMP induction, counter-screens negative. AID 1080. shares compounds with EP2 mod. calls only at 20 µM (by protocol). C6 glioma EP2 cells, cAMP HTRF induction; plus low (about EC15) PGE2 agonist. 1,300 compounds, 47% hits;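 active means cAMP induction above 50% in the main assay while under 30% in all four parallel counter assays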;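 further: rat C6 glioma cells stably expressing human EP2 receptor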
An asterisk follows results filed as active; i = inactive; x = no result shown; + = active, no number; ! = repeats disagree. In the library only some 2.8% were active in any assay of this set; here they are far more common.

SMILES	NPY-Y1 PAM-ag	NPY2 pot ag	NPY-Y1 antag	NPY Y2 blocker	PGE2 EP2 inh	EP2 mod	EP2 cAMP induct
Cc1ccc(-c2nc3ncccc3o2)cc1NC(=O)CC(C)C	-10	6	-5	2	6	9	x
C[C@H](N)c1nnc(SCc2c(Cl)cccc2Cl)o1	-6	-24	2	2	8	11	x
O=C1CC(O)(c2ccccc2)C(c2ccccc2)=C1c1ccccc1 (stereo not drawn)	-18	4	1	6	10	76*	+
CCc1ccc(C2c3[nH]c4ccccc4c3CCN2C(=O)CN2CCN(CC)CC2)cc1 (stereo not drawn)	14	10	7	x	8	-37	x
Cc1sc(N)c(C(=O)c2ccccc2)c1C	21	11	6	x	8	10	x
CCCc1[nH]nc2c1C(c1cc(Cl)cc(Cl)c1OC)C(C#N)=C(N)O2 (stereo not drawn)	x	x	x	x	15	-18	x
O=C(NN=C1CCCC1)c1ccccc1OCCOc1ccccc1	-19	-24	2	x	3	-1	x
Cc1cc(NC(=O)c2cc(-c3ccccc3C)nc3ccccc23)no1	-5	-6	0	1	1	30	x
C=CCCC1(C)C(=O)N(c2ccccc2)c2ccccc21 (stereo not drawn)	-1	-4	-5	4	5	77*	+
Fc1ccc(C(c2ccc(F)cc2)N2CCN(C/C=C/c3ccccc3)CC2)cc1	-27	0	7	3	8	46	i
O=c1c(C=NCc2ccccc2)c(NCc2ccccc2)nc2ccccn12	2	-6	0	x	5	80*	+
CC(=O)c1sc2nc(-c3ccc(C)cc3)c3c(c2c1N)CCCC3	-14	-2	6	0	18	72*	+
Cc1ccc(N=Nc2c(N)[nH]n3c(=O)c4c(nc23)CCCC4)cc1	1	3	2	0	x	81*	+
CC(C)N(C(=O)Cn1nc2n(Cc3ccccc3)c3ccccc3n2c1=O)C(C)C	x	x	x	x	x	-6	x
CCOC(=O)c1c(NC(=O)c2ccc(-n3cnnn3)cc2)sc2c1CCCC2	16	-3	8	1	7	58	+
CCOC(=O)c1c(CC(C)C)csc1NC(=O)CCl	8	0	1	1	x	74*	i
C[n+]1ccc(/C=C2/Sc3ccccc3N2CCCS(=O)(=O)[O-])cc1	x	x	x	x	7	7	x
Cc1ccc2nc(C3CCCCN3C(=O)C(C)c3n[nH]c(=O)c4ccccc34)[nH]c2c1 (stereo not drawn)	x	x	x	x	6	-16	x
COc1ccc(Cn2nnnc2C(c2cc3cccc(C)c3[nH]c2=O)N2CCCCC2)cc1 (stereo not drawn)	x	x	x	x	10	-25	x
CCCSc1ncnc2sc(C)c(C)c12	-4	-6	1	x	5	53	i
C/C(=N\N(Cc1ccccc1)c1ccccc1)c1cccnc1	12	6	-3	x	9	70*	i
Cc1oc(-c2ccc(Cl)cc2)nc1CN1CCC(C(=O)NCc2cccnc2)CC1	-6	6	5	2	1	16	x
Cc1nc(N(C)C)c2sc(=S)n(Cc3ccccc3)c2n1	-12	-12	0	x	3	76*	+
OC(COc1ccccc1)Cn1c2ccccc2c2ccccc21 (stereo not drawn)	11	8	-5	-3	11	71*	+
Cc1ccc(COc2ccc(Br)cc2/C=N/O)cc1	-22	-25	14	15	23	12	x
SMILES	NPY-Y1 PAM-ag	NPY2 pot ag	NPY-Y1 antag	NPY Y2 blocker	PGE2 EP2 inh	EP2 mod	EP2 cAMP induct
CCC(=O)Nc1ccccc1N1CCN(c2ccc(F)cc2)CC1	x	x	x	x	16	-1	x
O=C(O)c1cc([N+](=O)[O-])ccc1N1CCCCC1	-34	-13	2	0	6	22	x
O=C(/C=C/c1ccc(-c2nc3ccccc3s2)o1)c1ccco1	x	x	x	x	10	-8	x
O=C(COC(=O)c1ccc(S(=O)(=O)N2CCCC2)cc1)Nc1ccc(F)cc1F	-18	-5	0	x	4	87*	i
CCOC(=O)Nc1sc2c(c1C(=O)OCC)CCC2	4	2	13	0	4	74*	i
N#CCSc1nc2c(cc1C#N)CCCCC2	x	x	x	x	8	17	x
Cc1ccccc1-c1nnc(SCC(=O)N2c3ccccc3Sc3ccccc32)n1C	x	x	x	x	24	25	x
O=C(O)CCN1C(=O)/C(=C/c2cn(-c3ccccc3)nc2-c2cccs2)SC1=S	5	-2	2	x	4	71*	+
CCN(c1ccccc1)c1nc2nonc2nc1NCCO	-10	0	x	x	9	0	x
CCc1ccc(C2=Nn3c(nnc3-c3cccs3)SC2)cc1	-62	-34	6	10	15	89*	+
COC(=O)c1cc(F)c(-n2cncn2)c(F)c1	11	1	-3	2	10	1	x
CC(C)NC(=O)[C@H]1C[C@@H](c2ccc(F)cc2)NS(=O)(=O)N1C	x	x	x	x	x	2	x
O=C(c1ccco1)N(Cc1cccc([N+](=O)[O-])c1)c1ccc(Br)cc1	10	-18	6	x	2	66*	+
CN(C)c1oc(-c2ccccc2Cl)nc1P(=O)(c1ccccc1)c1ccccc1	1	10	13	12	5	71*	+
Cc1ccc(-c2nn3c(C)nnc3s2)cc1NC(=O)c1ccc(-c2cccc(Cl)c2)o1	-23	-10	8	6	11	-5	x
Cc1ccc2cccc(NC(=O)c3ccc(Br)o3)c2n1	-33	-15	15	11	10	87*	+
O=C(/C=C/c1ccco1)NC(=S)Nc1ccccc1Cl	x	x	x	x	12	-23	x
O=C(Cc1c(F)cccc1Cl)Nc1nncs1	x	x	x	x	7	-1	x
CCCn1c(SCC(=O)Nc2sc(C)c(C)c2C(=O)OCC)nc2c1c(=O)n(C)c(=O)n2C	2	-2	1	-4	11	52	i
CN(C)c1ncc(S(=O)(=O)c2ccc(Cl)cc2)c(-c2ccccc2)n1	8	15	-11	1	4	80*	+
CCCCOC(=O)CSc1nc(N)c(C#N)c(-c2ccc(OCC)cc2)c1C#N	-8	-1	0	0	17	74*	i
COc1ccc(C2(C(=O)N3CCC(c4ccncc4)CC3)CC2)cc1	x	x	x	x	5	1	x

Screening data (PubChem BioAssay)
